{"source": "ChEMBL document CHEMBL1128503", "about": "(J Med Chem, 1995)", "key": {"[1]": {"target": "T1, Sodium-dependent dopamine transporter (Rattus norvegicus, UniProt P23977)", "T1 sequence (P23977 whole entry)": "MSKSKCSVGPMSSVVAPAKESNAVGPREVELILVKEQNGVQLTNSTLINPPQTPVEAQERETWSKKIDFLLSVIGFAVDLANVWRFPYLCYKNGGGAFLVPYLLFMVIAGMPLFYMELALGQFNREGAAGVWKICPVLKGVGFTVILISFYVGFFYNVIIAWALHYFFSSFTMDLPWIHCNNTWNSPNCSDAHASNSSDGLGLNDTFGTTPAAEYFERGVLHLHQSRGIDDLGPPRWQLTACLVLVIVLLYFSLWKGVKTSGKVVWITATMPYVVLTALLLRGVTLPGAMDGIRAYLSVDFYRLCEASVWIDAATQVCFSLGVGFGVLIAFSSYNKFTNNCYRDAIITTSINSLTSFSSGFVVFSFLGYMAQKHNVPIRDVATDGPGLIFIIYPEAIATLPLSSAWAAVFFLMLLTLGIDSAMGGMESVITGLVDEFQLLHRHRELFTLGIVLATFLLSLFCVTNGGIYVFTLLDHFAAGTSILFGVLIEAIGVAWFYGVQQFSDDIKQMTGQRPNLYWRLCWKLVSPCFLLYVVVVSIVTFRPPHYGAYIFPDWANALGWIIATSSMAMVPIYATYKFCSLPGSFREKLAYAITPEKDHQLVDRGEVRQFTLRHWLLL", "experiment": "Binding affinity towards dopamine transporter using [3H]-mazindol as radioligand in rat striatal membranes.", "type": "cell membranes", "in_short": "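Competition assay: test analogues displace [3H]mazindol binding in rat striatal membranes. This radioligand labels a single high-affinity, sodium-dependent cocaine site on the dopamine carrier.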"}, "[2]": {"target": "T1, Sodium-dependent dopamine transporter", "experiment": "Inhibition of [3H]dopamine […] to rat striatal synaptosome dopamine transporter", "type": "tissue-based, Brain"}}, "data": [{"compound": "CN1C2CCC1[C@@H](CCc1ccccc1)[C@@H](c1ccc(Cl)cc1)C2", "note": "(stereo not given in full)", "values": [{"measurement": "Ki", "setting": "[1]", "value": 1.46, "unit": "nM"}, {"measurement": "Ki", "setting": "[2]", "value": 1.54, "unit": "nM"}]}, {"compound": "CN1C2CCC1[C@@H](/C=C\\Cl)[C@@H](c1ccc(Cl)cc1)C2", "note": "(stereo not given in full)", "values": [{"measurement": "Ki", "setting": "[1]", "value": 0.22, "unit": "nM"}, {"measurement": "Ki", "setting": "[2]", "value": 0.88, "unit": "nM"}]}, {"compound": "CC[C@@H]1C2CCC(C[C@@H]1c1ccc(Cl)cc1)N2C", "note": "(stereo not given in full)", "values": [{"measurement": "Ki", "setting": "[1]", "value": 2.17, "unit": "nM"}, {"measurement": "Ki", "setting": "[2]", "value": 2.35, "unit": "nM"}]}, {"compound": "C=C[C@@H]1C2CCC(C[C@@H]1c1ccc(Cl)cc1)N2C", "note": "(stereo not given in full)", "values": [{"measurement": "Ki", "setting": "[1]", "value": 0.59, "unit": "nM"}, {"measurement": "Ki", "setting": "[2]", "value": 2.47, "unit": "nM"}]}, {"compound": "CN1C2CCC1[C@@H](/C=C/Cl)[C@@H](c1ccc(Cl)cc1)C2", "note": "(stereo not given in full)", "values": [{"measurement": "Ki", "setting": "[1]", "value": 0.42, "unit": "nM"}, {"measurement": "Ki", "setting": "[2]", "value": 1.13, "unit": "nM"}]}, {"compound": "CCC[C@@H]1C2CCC(C[C@@H]1c1ccc(Cl)cc1)N2C", "note": "(stereo not given in full)", "values": [{"measurement": "Ki", "setting": "[1]", "value": 0.94, "unit": "nM"}, {"measurement": "Ki", "setting": "[2]", "value": 1.08, "unit": "nM"}]}, {"compound": "CCCCCC[C@@H]1C2CCC(C[C@@H]1c1ccc(Cl)cc1)N2C", "note": "(stereo not given in full)", "values": [{"measurement": "Ki", "setting": "[1]", "value": 156, "unit": "nM"}, {"measurement": "Ki", "setting": "[2]", "value": 271, "unit": "nM"}]}, {"compound": "CCC[C@@H]1C2CCC(C[C@@H]1c1ccccc1)N2C", "note": "(stereo not given in full)", "values": [{"measurement": "Ki", "setting": "[1]", "value": 1.87, "unit": "nM"}, {"measurement": "Ki", "setting": "[2]", "value": 1.61, "unit": "nM"}]}, {"compound": "CCCC[C@@H]1C2CCC(C[C@@H]1c1ccc(Cl)cc1)N2C", "note": "(stereo not given in full)", "values": [{"measurement": "Ki", "setting": "[1]", "value": 1.21, "unit": "nM"}, {"measurement": "Ki", "setting": "[2]", "value": 0.84, "unit": "nM"}]}, {"compound": "COC(=O)C1C2CC[C@H](C[C@@H]1c1ccc(Cl)cc1)N2C", "note": "(stereo not given in full)", "values": [{"measurement": "Ki", "setting": "[1]", "value": 0.83, "unit": "nM"}, {"measurement": "Ki", "setting": "[2]", "value": 2.85, "unit": "nM"}]}]}
